An excerpt weighted towards active compounds, which were near 3.5% of everything screened.
MrgX1 ag – agonists of human MrgX1 receptor, primary screen, HEK293 cells, Fluo-4 calcium flux. Fluo-4 calcium fluorescence, agonist mode; stronger effect = higher value. B-score at 10 µM. hit rate 0.44% among 310,000. AID 588627, 2011;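 active = calcium response B-score plate-corrected fluorescence ratio at least 3 library SD, with starting fluorescence B-score inside 5 SD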
Target sequence (Q96LB2 whole entry, looked up): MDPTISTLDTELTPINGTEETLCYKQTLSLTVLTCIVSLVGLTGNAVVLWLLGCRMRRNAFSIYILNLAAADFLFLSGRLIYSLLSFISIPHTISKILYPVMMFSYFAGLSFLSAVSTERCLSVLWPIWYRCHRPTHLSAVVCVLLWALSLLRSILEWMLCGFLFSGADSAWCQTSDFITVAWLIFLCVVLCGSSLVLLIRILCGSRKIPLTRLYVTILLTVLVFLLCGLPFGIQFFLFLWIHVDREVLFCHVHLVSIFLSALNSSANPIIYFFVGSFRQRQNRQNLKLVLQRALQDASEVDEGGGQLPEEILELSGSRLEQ
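Material: MrgX1-expressing HEK293 cells; input: 15,000 cells per well; doses: test compound given as first of three sequential additions; schedule: overnight plating before 1 h dye loading; technique: Fluo-4 NW calcium-flux fluorescence, kinetic read; evaluation: baseline-normalised fluorescence change ratio, B-scored; control set: plate-wise positive and negative controls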
MrgX1 PAM – positive allosteric modulators of MrgX1, primary screen, HEK293 cells, Fluo-4 calcium flux; Mas-related G-protein coupled receptor member X1 (Homo sapiens), Q96LB2; FDSS; stronger effect = higher value; B-score at 10 µM; hit rate 0.63% among 310,000; AID 588675, 2011;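 active = plate-corrected calcium response at least 3 library SD above typical, normal starting fluorescence, not activating the receptor alone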;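 also: compound read alongside a low EC10 to EC30 dose of BAM8-22 agonist; peak minus trough fluorescence over baseline measured at the second addition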
RGS4 act – RGS4 potentiators or activators, primary screen, cell-based, HEK293 M3R inducible RGS4, calcium flux. B-score at 10 µM. carbachol calcium flux Fluo4; stronger effect = lower value. hit rate 0.92% among 310,000. AID 463111, 2010;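 active = B-score of the integrated calcium signal more than 4 SD below the library mean, with starting fluorescence not abnormally high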;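 also: negative B-score means reduced calcium response which marks RGS4 activation or potentiation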
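test system = M3R-expressing HEK293 line, RGS4 induced by doxycycline | probe or stimulus = carbachol at ECmax as muscarinic agonist stimulus | timing = dye loading 30 min 37 °C, buffer rest 30 min RT | signal = calcium dye Fluo4 fluorescence | evaluation = B score from integrated fluorescence ratio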
RGS4 inh – RGS4 inhibitors, primary screen, cell-based, HEK293 M3R inducible RGS4, calcium flux. AID 463165, 2010. Fluo-4 calcium flux; stronger effect = higher value; triggered by carbachol at its EC20. hit rate 0.45% among 310,000. B-score at 10 µM;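 active = B-score, a plate-corrected calcium signal, over three deviations above library mean, with baseline fluorescence within five deviations of library mean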;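 also: RGS4 expression induced by doxycycline in cells with stable M3 receptor; B-score is computed from the integrated fluorescence ratio over baseline after carbachol; higher B-score means a larger calcium signal and so more RGS4 inhibition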
Target sequence (P49798 whole entry, looked up): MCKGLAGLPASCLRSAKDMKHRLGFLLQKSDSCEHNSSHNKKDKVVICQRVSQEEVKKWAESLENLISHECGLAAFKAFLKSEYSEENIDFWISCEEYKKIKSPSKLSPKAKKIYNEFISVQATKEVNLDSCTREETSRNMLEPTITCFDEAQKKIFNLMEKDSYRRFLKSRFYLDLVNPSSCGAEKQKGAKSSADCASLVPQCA
MrgX1 antagonist – antagonists of human MrgX1 receptor, primary screen, HEK293 cells, Fluo-4 calcium flux | Mas-related G-protein coupled receptor member X1 (Homo sapiens), Q96LB2 | BAM8-22 antagonism; stronger effect = lower value | B-score at 10 µM | hit rate 1.3% among 310,000;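 active = calcium-response B-score plate-corrected more than 3 library SD below zero, starting fluorescence within 5 deviations, no agonist response on first addition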;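 also: peak minus trough fluorescence over baseline after final BAM8-22 challenge near maximal dose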
RGS4 inh valid – enhanced carbachol calcium response, M3R/RGS4 cells, RGS4 inhibitor project, cell-based, validation screen, HEK293 M3R/RGS4, calcium flux; calcium response, % at 10 µM; carbachol calcium Fluo-4 fluorescence; carbachol added at its EC20; 0 = buffer wells, 100 = carbachol control; shares compounds with RGS4 inh; hit rate 65% among 1,700; AID 492999, 2010;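 active = duplicate-averaged calcium response above the buffer-only control mean plus 5 SD of those controls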;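 also: integrated fluorescence ratio F max minus min over baseline F0; higher response in RGS4-induced cells means RGS4 inhibition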
M3R Ca ctr – carbachol calcium response in non-induced M3R cells, confirmation, counter-screen for RGS4 inhibitor project, cell-based, HEK293 M3R | shares compounds with RGS4 inh | carbachol calcium Fluo-4; submaximal (EC20) carbachol stimulus; buffer wells 0%, carbachol control wells 100% | activity (percent), % at 10 µM | hit rate 20% among 1,900; call rule not given here;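 also: RGS4 induction absent so cells express M3R without RGS4; higher means more calcium signal and flags a non-specific hit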
M3R basal Ca ctr – second RGS4 inhibitor counter-screen in uninduced cells lacking carbachol. hit rate 22% among 1,900. calcium response (agonist-mode artifact), % at 10 µM. HEK293 M3R/RGS4 non-induced, Fluo-4 calcium, no carbachol; normalised: buffer wells 0%, carbachol wells 100%. shares compounds with RGS4 inh;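 active = duplicate-averaged calcium rise in uninduced cells above buffer wells' mean plus 5 SD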
A number is an active result; – = inactive; · = no result shown.

SMILES	MrgX1 ag	MrgX1 PAM	RGS4 act	RGS4 inh	MrgX1 antagonist	RGS4 inh valid	M3R Ca ctr	M3R basal Ca ctr
COC(=O)C1=C(CS(=O)(=O)c2ccc(Cl)cc2)NC(=O)NC1c1ccc(O)c(OC)c1 (stereo not drawn)	–	–	–	–	–	–	–	–
O=C1Nc2ccccc2/C1=C/c1ccc([N+](=O)[O-])cc1	–	–	–	8.1	–	–	30%	–
COc1ccc(NC(=O)C(=O)NCc2ccncc2)c(OC)c1	–	–	–	–	–	–	–	–
Cc1cc(NC(=O)Cn2nc([N+](=O)[O-])c(Br)c2C)no1	–	–	–	–	–	·	·	·
CCOc1ccccc1/C=C(\C#N)C(=O)NC1CC1	–	–	–	–	–	·	·	·
CCOC(=O)c1c(C)[nH]c(C(=O)CN2C(=O)NC(C)(c3ccc(C)cc3)C2=O)c1C (stereo not drawn)	–	–	–	–	–	–	–	7.5%
Cc1ccc(-c2ccc(C(=O)NCc3ccc(Cl)cc3)o2)c2ccccc12	–	–	–	4.8	–	–	–	16%
COc1ccc(C(=O)NCCCn2ccnc2)cc1	–	–	–	–	–	·	·	·
CC1(CCC(=O)N2CCCC(N3CCN(c4ccc(F)cc4)CC3)C2)CC1 (stereo not drawn)	–	–	–	–	–	·	·	·
CCCCCOc1ccc(OC(=O)c2ccncc2)cc1	–	–	–	–	–	·	·	·
C/C(N)=C(/C#N)C(=O)COC(=O)c1ccc(OCC2CCCO2)cc1 (stereo not drawn)	–	–	–	–	–	·	·	·
O=C(Nc1nc2ccc(Cl)cc2s1)[C@@H]1CCCN1C(=O)c1cccs1	–	–	–	–	–	·	·	·
c1ccc(Nc2nc(N3CCCCC3)nc(N3CCNCC3)n2)cc1	–	–	–	–	–	–	–	16%
Nc1nc(CSc2nc3ccccc3s2)nc(N2CCCCC2)n1	–	–	–	–	–	·	·	·
CC1=NOC(=O)/C1=C/c1ccc(O)cc1	–	–	–	5.8	–	12%	–	–
CCCC(=O)N(C1CC(C)C(C#N)(C#N)C1(C#N)C#N)N(C)C (stereo not drawn)	–	–	–	7.7	–	30%	–	22%
C=CCn1c(SC(C)CC)nc(O)cc1=O (stereo not drawn)	–	–	–	4.79	–	–	–	–
COc1ccc2cc([C@@H](C)C(=O)O)ccc2c1	–	–	·	·	–	·	·	·
O=c1c(Cl)c(Cl)cnn1Cc1nnc(-c2ccccc2Br)o1	·	·	–	72.2	·	142.5%	42.5%	–
O=C(CCN1CCOCC1)c1ccccc1	–	–	–	–	–	–	36%	23%
N#Cc1c(N)nc2c(c1-c1ccccc1)CCCC2	–	–	–	–	–	·	·	·
CN(Cc1ccccn1)C(=O)CC1C(=O)NCCN1Cc1ccc(F)cc1Cl (stereo not drawn)	–	–	–	–	–	–	–	14%
CC(C)Oc1ccc(C(=O)OC(C)C(=O)NC2CCCCC2C)cc1 (stereo not drawn)	–	–	–	–	–	·	·	·
Cc1cc(OC(C)C(=O)NCc2ccncc2)c2c(C)c(C)c(=O)oc2c1 (stereo not drawn)	–	–	–	–	–	·	·	·
Cc1ccc(OCC(=O)NCCNC(=O)c2ccncc2)cc1	–	–	–	–	–	·	·	·
SMILES	MrgX1 ag	MrgX1 PAM	RGS4 act	RGS4 inh	MrgX1 antagonist	RGS4 inh valid	M3R Ca ctr	M3R basal Ca ctr
Cc1cccc(Nc2nc(N3CCCC3)nc(N3CCCC3)n2)c1	–	–	–	–	–	–	–	–
O=C(O)CCCN1C(=O)/C(=C/c2ccc(-c3nc4ccccc4s3)o2)SC1=S	–	–	-9.2	22	–	8.0%	–	389%
COc1cc(C(=O)N/N=C/c2ccc3c(c2)c2ccccc2n3C)ccc1O	–	–	–	–	–	·	·	·
COc1cccc(Cn2c(=O)c3[nH]cnc3n(-c3ccccc3C)c2=O)c1	–	–	–	–	–	·	–	–
Cc1nn(CC(=O)NCc2cccs2)c(=O)c2nn(-c3ccccc3)c(C)c12	–	–	–	–	–	–	–	–
Cc1ccc(C)c(NC(=S)NCCSc2ccc(Cl)cc2)c1	–	–	–	–	–	·	·	·
Cc1oc(-c2ccc3c(c2)OCCO3)cc1C(=O)NC(Cc1ccccc1)C(=O)O (stereo not drawn)	–	–	–	–	–	·	·	·
CCOC(=O)N1CCC(N2CCCC(C(=O)c3ccccc3OC)C2)CC1 (stereo not drawn)	–	–	–	–	–	·	·	·
CC(C(=O)NCCCc1ccccc1)n1cccc1C(=O)c1ccccc1 (stereo not drawn)	–	–	–	–	–	·	·	·
CCOc1ccc(C(=O)Nc2nnc(NC(=S)Nc3ccccc3)s2)cc1	–	–	–	4.9	–	10%	–	–
S=C1NC[C@H](Cc2ccccc2)N1CCCCC1CCCCC1	–	–	–	–	–	–	–	–
O=C(CN1CCN(c2ccc(O)cc2)CC1)NC(=O)NCc1ccco1	–	–	–	–	–	·	·	·
C/C(=N\Nc1ccc(C(=O)O)cc1)c1ccc(Br)cc1	–	–	–	4.7	–	20%	35%	–
CCOc1ccccc1NC(=O)COC(=O)CC(C)(C)CC1=NS(=O)(=O)c2ccccc2N1	–	–	–	–	–	·	·	·
CC(=O)Nc1ccc(NC(=O)[C@H](C)NC(=O)c2ccco2)cc1	–	–	–	–	–	·	·	·
Cc1ccc(S(=O)(=O)NCCC(=O)N2CCC(C(N)=O)CC2)cc1C	–	–	–	–	–	·	·	·
CN(C)CCNC(=O)c1nn(C)c2c1CCc1ccccc1-2	–	–	–	–	–	·	·	·
CCOc1ccc(OCCC(=O)OCC(=O)NC2CCCCC2)cc1	–	–	–	–	–	·	·	·

High-throughput results deposited in PubChem by Johns Hopkins Ion Channel Center.
